Assay outcomes as filed in PubChem.
Compounds with a hit are over-represented: about 2.7% of the library has one in this group of screens.
OX1R antag-1 = human HCRTR1 antagonism; O43613; CHO/OX1R cells, Fluo-8 calcium fluorescence, orexin A; inhibition, % at 5 µM; hit rate 0.43% among 330,000; AID 434989;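 active means inhibition above its plate's threshold, mean inhibition of all tested compounds on the plate plus 3 SD, cut at about 37% in these data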
V1aR counter = activates human V1a receptor in oxytocin agonist counter-screen; activation, % at 3 µM; P37288; AID 2797; CHO-V1R cells, Fluo-8 calcium fluorescence, agonist mode; 0% DMSO, 100% 3 nM vasopressin; hit rate 0.25% among 320,000;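 active means activation above the mean activation of all tested compounds plus 3 SD, per screening run, cut at about 20% in these data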;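 further: signal is peak over basal fluorescence ratio across a 100 second FLIPR read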
OXTR agonist = human OXTR agonism. activation, % at 3 µM. CHO-OTR cells, Fluo-8 calcium fluorescence; normalized: DMSO 0%, oxytocin 100%. hit rate 0.32% among 320,000. AID 2435;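 active means activation above the mean of all tested compounds plus 3 SD, cutoff set per screening run, cut at about 20% in these data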;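 further: peak over basal fluorescence ratio from a 100 s FLIPR kinetic read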
Target sequence (P30559 whole entry, looked up): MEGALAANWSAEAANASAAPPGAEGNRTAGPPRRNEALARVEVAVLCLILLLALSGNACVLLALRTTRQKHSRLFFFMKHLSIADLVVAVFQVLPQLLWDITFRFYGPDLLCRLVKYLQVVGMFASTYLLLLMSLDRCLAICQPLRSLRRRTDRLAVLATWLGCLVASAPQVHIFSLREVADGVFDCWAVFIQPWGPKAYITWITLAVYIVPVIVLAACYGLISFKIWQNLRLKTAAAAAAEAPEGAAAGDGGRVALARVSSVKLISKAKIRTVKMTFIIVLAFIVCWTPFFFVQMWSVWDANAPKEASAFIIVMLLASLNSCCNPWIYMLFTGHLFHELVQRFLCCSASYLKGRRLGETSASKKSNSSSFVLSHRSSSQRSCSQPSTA
OXTR potentiator = potentiators of human oxytocin receptor; P30559; CHO-OTR cells, Fluo-8 calcium fluorescence, potentiator mode; 0% = oxytocin EC15, 100% = EC100; activation, % at 3 µM; hit rate 0.061% among 320,000;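 active means activation above that plate's cutoff, the mean activation of tested compounds plus 3 SD, cut at about 6.6% in these data, passing the limit was not always enough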
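Material: human OTR in CHO cells. Compound: 3.0 µM, one dose. Timing: compound 6 min at room temperature before oxytocin, 100 s read. Evaluation: % activation of max/min ratio relative to oxytocin controls. Replication: single well per compound, singlicate. Signal: Fluo-8 calcium dye fluorescence.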
CHO parental Ca = signal in parental CHO cells, OX1R antagonist counter-screen | parental CHO-K1, ATP-induced calcium, Fluo-8 fluorescence | inhibition, % at 5.6 µM | hit rate 0.63% among 330,000;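 active means inhibition above that plate's mean sample inhibition plus 3 SD, cut at about 26% in these data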
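Material – parental CHO cells · Reagent – ATP stimulus · Compound – single nominal dose of 5.6 µM per compound · Detection – Fluo-8 fluorescence · Read-out basis – percent inhibition of calcium signal · Controls – ATP-challenged DMSO wells low, unchallenged DMSO wells high · Repeats – no replicates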
OX1R antag-2 = OX1R (human) antagonism | O43613 | OX1R-expressing cells, FRET antagonist read-out | inhibition, % at 6.6 µM | hit rate 1.8% among 330,000; in the data active means inhibition mostly above about 38%, no sharp cut-off; inactive means mostly below about 40%
OX1R Ca confirm = OX1R (human) antagonism, confirmed; shares compounds with OX1R antag-1; CHO/OX1R cells, orexin A calcium Fluo-8 fluorescence; inhibition, % at 5 µM; hit rate 38% among 1,100; AID 492963; in the data active means inhibition above about 29%
CHO Ca triplic = signal in parental CHO cells, OX1R antagonist counter-screen | shares compounds with OX1R antag-1 | AID 492965 | inhibition, % at 5.6 µM | parental CHO-K1, ATP-induced calcium, Fluo-8 fluorescence | hit rate 9.3% among 1,100;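 active means inhibition above a per-plate limit, the mean inhibition of that plate's test compounds plus 3 SD, cut at about 25% in these data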
Of the large screens only hits and unclear results are named; the others gave an inactive call (follow-up assays come after a bar, where shown).

CC(C)c1ccc(CNc2cc(N3CCCC3)ccc2[N+](=O)[O-])cc1	OX1R antag-1 53 | OX1R Ca confirm inactive | CHO Ca triplic 39
Cc1c(Cl)cccc1NC(=S)N1CCCN(Cc2ccccc2F)C1	none
CCOc1ccc(NC(=O)CSc2nnc(CNC(=O)c3cccs3)o2)cc1	none
CC[C@@]12C(=O)N(c3ccc(C)cc3)C(=O)N1[C@H](c1ccc(Br)cc1)[C@@H]1C(=O)N(C(C)(C)C)C(=O)[C@@H]12	none
COc1ccc2c3c(cccc13)C(=O)N(O)C2=O	none
COc1ccc(/C=C/C(=O)OCC(=O)NCCc2ccccc2)c(OC)c1	none
C=CCNC(=O)Cn1nc(-c2ccccc2)ccc1=O	none
Cc1cccc(OCC(=O)Nc2ccc(N3CCN(C(=O)c4ccco4)CC3)cc2)c1	OX1R antag-1 52.6 | OX1R Ca confirm 49.7 | CHO Ca triplic 51.3
Cc1ccc(C(=O)N/N=c2\oc3ccccc3cc2C(N)=O)cc1	none
CCOc1ccc(N(CC(=O)NCCc2ccc(C)cc2)S(=O)(=O)c2c(C)noc2C)cc1	none
COc1ccc(OCc2n(CC(=O)OC3CC(C)CCC3C(C)C)c3ccccc3[n+]2C)cc1 (configuration not stated)	OX1R antag-1 39.7 | OX1R Ca confirm 46.6 | CHO Ca triplic inactive
Cc1ccc(NC(=O)c2cccc(NC3=NC4CS(=O)(=O)CC4S3)c2)cc1 (configuration not stated)	none
CC(=Nc1ccccc1O)c1sc2ccccc2c1O	V1aR counter 31, OXTR agonist 27 | OX1R Ca confirm inactive | CHO Ca triplic inactive
CC(C)=CCOc1c2ccoc2c(OCC=C(C)C)c2oc(=O)ccc12	OX1R antag-1 54 | OX1R Ca confirm inactive | CHO Ca triplic 53
COc1ccccc1NC(=O)Nc1ccc(-n2ccc(C(F)(F)F)n2)cc1	none | OX1R Ca confirm inactive | CHO Ca triplic inactive
CC(C)C(NC(=S)NCc1ccccc1)C(=O)O (configuration not stated)	none | OX1R Ca confirm inactive | CHO Ca triplic inactive
COc1cccc(-c2nc(CS(=O)(=O)CC(=O)Nc3cccc(C)c3C)c(C)o2)c1	none
COc1ccc(/C=C2\SC(=O)N(CCNC(=O)Cn3cnnn3)C2=O)cc1	none
Cc1cccc(NC(=O)C(C)SCc2nc3sc4c(c3c(=O)[nH]2)CCCC4)n1 (configuration not stated)	none
CC(C)=CCN1CCN(Cc2cnc(-c3ccccc3)s2)CC1CCO (configuration not stated)	none
CCOC(=O)c1ccc(NC2=CC(=O)C(=O)c3ccccc32)cc1	none
COc1ccc(OCC(O)Cn2c(=N)n(Cc3ccccc3)c3ccccc32)cc1 (configuration not stated)	none
O=c1oc2cc(Br)ccc2n1Cc1ccccc1	none
N#Cc1cc2c(=O)n3ccccc3nc2n(Cc2cccnc2)c1=O	none
CN(Cc1ccccc1)C(=O)COC(=O)c1cc(NS(=O)(=O)c2cccs2)ccc1O	OX1R antag-1 44 | OX1R Ca confirm 31 | CHO Ca triplic 26
Cc1cc(C)nc(SCC(=O)Nc2ccc(N3CCOCC3)c(Cl)c2)n1	none | OX1R Ca confirm inactive | CHO Ca triplic 30.6
O=C(CCN1C(=O)/C(=C/c2ccccc2)SC1=S)NNC(=O)c1cccnc1	OX1R antag-1 46 | OX1R Ca confirm 47 | CHO Ca triplic 69
C=CCNC(=S)NC(=O)c1oc2ccccc2c1C	none | OX1R Ca confirm 37.8 | CHO Ca triplic inactive
COc1ccc([N+](=O)[O-])cc1NC(=O)CSc1nc(C)cc(C)n1	none
O=C(COC(=O)c1cncc(Br)c1)NCc1cccs1	none
CCCCNc1ccc(C(F)(F)F)cc1S(=O)(=O)NCCc1ccc(F)cc1	none (no result: V1aR counter, OXTR agonist, OXTR potentiator) | OX1R Ca confirm inactive | CHO Ca triplic inactive
CC12CCC(C(=O)NC3CCCCC3)([C@H](Br)C1=O)C2(C)C (some centres not stated)	none
COCC(=O)Nc1cc(C(=O)NCC(C)C)ccc1Cl	none | OX1R Ca confirm inactive | CHO Ca triplic inactive
CN(C)c1cccc(NC(=O)c2ccco2)c1	none
Cc1ccc(C(=O)OCn2ncc(Cl)c(Cl)c2=O)cc1	none | OX1R Ca confirm 73 | CHO Ca triplic inactive
CC(=O)c1cccc(NC(=O)CCC(=O)Oc2ccc(C)cc2)c1	none
CC(C)=CCC/C(C)=C/CNC(=O)C[C@H]1C[C@H](C(=O)N2CCCCC2)[C@@]2(C)c3[nH]c4cc(CCC(=O)N(C)C)ccc4c3CCN2C1=O	OX1R antag-1 49 (no result: V1aR counter, OXTR agonist, OXTR potentiator) | OX1R Ca confirm inactive | CHO Ca triplic inactive
CC(=O)NC(NC(=S)Nc1ccc(N=Nc2ccccc2)cc1)C(Cl)(Cl)Cl (configuration not stated)	none | OX1R Ca confirm 41.3 | CHO Ca triplic inactive
CC(OC(=O)c1ccccc1CCc1ccccc1)C(N)=O (configuration not stated)	none
CN1CCN(c2sc(S(C)(=O)=O)nc2S(=O)(=O)c2ccc(Cl)cc2)CC1	none
Cn1cc(SCC(=O)NCc2ccc3c(c2)OCO3)c2ccccc21	OX1R antag-2 41
CCOC(=O)c1cnc(-n2nc(C)cc2C)nc1Nc1ccc(OC)cc1	none
COc1cc(/C=C(\C#N)c2nc3ccccc3o2)ccc1O	V1aR counter 24, OXTR agonist 30 | OX1R Ca confirm 56 | CHO Ca triplic 56
COc1ccc(C2=NCC(CSc3nnc(-c4ccc5c(c4)OCO5)o3)S2)cc1 (configuration not stated)	OX1R antag-1 47 | OX1R Ca confirm inactive | CHO Ca triplic inactive
COc1ccc(CN([C@H](CO)CC(C)C)S(=O)(=O)N(Cc2ccccc2)[C@H](CO)CC(C)C)cc1	OX1R antag-1 67.1 | OX1R Ca confirm inactive | CHO Ca triplic inactive
COc1ccc(C(=O)c2ccc3oc(-c4ccc(OC)cc4)c(-c4ccc(O)cc4)c3c2)cc1	none
Cc1ccc(N2CCN(S(=O)(=O)c3ccc(Cl)s3)CC2C)cc1 (configuration not stated)	none
COc1cccc(CCNC(=O)c2cc(COc3c(F)cccc3F)on2)c1	none
COc1ccc(C(=O)NNC(=S)NC(=O)c2cccs2)cc1	none | OX1R Ca confirm inactive | CHO Ca triplic inactive
O=C(Nc1ccc(Br)c(C(F)(F)F)c1)c1ccccc1	none
O=C(COc1ccc(Cl)cc1)Nc1cccc(S(=O)(=O)NCc2ccco2)c1	none | OX1R Ca confirm inactive | CHO Ca triplic inactive
COc1cccc(CC2(CO)CCCN(C/C=C/c3ccccc3OC)C2)c1 (configuration not stated)	none
